Data as given in ChEMBL document CHEMBL1156233, “Synthesis and anti-HIV activity of alkylated quinoline 2,4-diols” (Bioorg Med Chem, 2010).

Tests used:
[1] = tested on: Human immunodeficiency virus 1; experiment: Antiviral activity against Human immunodeficiency virus 1 NL4.3 infected human CEM cells expressing GFP at 21.20 uM measured up to 8 days postinfection by p24 antigen capture ELISA; assay type: functional; settings: Human immunodeficiency virus 1, NL4.3, CCRF-CEM, 192 h
Method in brief: (§1)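 CD4+ T-lymphoblastoid CEM-GFP cells were infected with HIV-1 NL4-3 at MOI 0.05, following the lab's published protocol. Cells were then exposed to each compound at a concentration found non-cytotoxic by MTT and kept up to 8 days post infection. Virus was read out by p24 antigen-capture ELISA. IC50 is the concentration giving 50% protection of cells from virus (n = 3).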

[2] = tested on: Human immunodeficiency virus 1; experiment: Antiviral activity against Human immunodeficiency virus 1 NL4.3 infected human CEM cells expressing GFP measured up to 8 days postinfection by p24 antigen capture ELISA; assay type: functional, organism-based; settings: Human immunodeficiency virus 1, NL4.3, CCRF-CEM, 192 h; method in brief: as §1
[3] = Cytotoxicity against human CEM cells expressing GFP after 48 to 72 hrs by MTT assay; assay type: cell-based; settings: CEM cells expressing GFP (CCRF-CEM)
Method in brief: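 MTT cell-viability kit used per the manufacturer's protocol. CEM-GFP cells were seeded at 2 × 10⁴ cells/well and given compound at a range of concentrations, with untreated wells as controls. Formazan was solubilized and read at 540 nm. CC50 is the concentration reducing cell proliferation by 50% (n = 3).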

[4] = tested on: Human immunodeficiency virus 1; experiment: Antiviral activity against Human immunodeficiency virus 1 NL4.3 infected human CEM cells expressing GFP at 27.42 uM measured up to 8 days postinfection by p24 antigen capture ELISA; assay type: functional; settings: Human immunodeficiency virus 1, NL4.3, CCRF-CEM, 192 h; method in brief: as §1
[5] = Therapeutic index, ratio of CC50 for human CEM cells expressing GFP to IC50 for Human immunodeficiency virus 1 NL4.3; assay type: cell-based, CCRF-CEM; settings: read-out: Ratio CC50/IC50
[6] = tested on: Human immunodeficiency virus 1; experiment: Antiviral activity against Human immunodeficiency virus 1 NL4.3 infected human CEM cells expressing GFP at 35.17 uM measured day 8 on post infection by p24 antigen capture ELISA; assay type: functional; settings: Human immunodeficiency virus 1, NL4.3, CCRF-CEM, 192 h; method in brief: as §1
[7] = tested on: Human immunodeficiency virus 1; experiment: Antiviral activity against Human immunodeficiency virus 1 NL4.3 infected human CEM cells expressing GFP at 30.56 uM measured up to 8 days postinfection by p24 antigen capture ELISA; assay type: functional; settings: Human immunodeficiency virus 1, NL4.3, CCRF-CEM, 192 h; method in brief: as §1
[8] = tested on: Human immunodeficiency virus 1; experiment: Antiviral activity against Human immunodeficiency virus 1 NL4.3 infected human CEM cells expressing GFP at 43.29 uM measured up to 8 days postinfection by p24 antigen capture ELISA; assay type: functional; settings: Human immunodeficiency virus 1, NL4.3, CCRF-CEM, 192 h; method in brief: as §1
[9] = tested on: Human immunodeficiency virus 1; experiment: Antiviral activity against Human immunodeficiency virus 1 NL4.3 infected human CEM cells expressing GFP at 14.98 uM measured up to 8 days postinfection by p24 antigen capture ELISA; assay type: functional; settings: Human immunodeficiency virus 1, NL4.3, CCRF-CEM, 192 h; method in brief: as §1
[10] = tested on: Human immunodeficiency virus 1; experiment: Antiviral activity against Human immunodeficiency virus 1 NL4.3 infected human CEM cells expressing GFP at 8.41 uM measured up to 8 days postinfection by p24 antigen capture ELISA; assay type: functional; settings: Human immunodeficiency virus 1, NL4.3, CCRF-CEM, 192 h; method in brief: as §1
[11] = tested on: Human immunodeficiency virus 1; experiment: Antiviral activity against Human immunodeficiency virus 1 NL4.3 infected human CEM cells expressing GFP at 1.84 uM measured up to 8 days postinfection by p24 antigen capture ELISA; assay type: functional; settings: Human immunodeficiency virus 1, NL4.3, CCRF-CEM, 192 h; method in brief: as §1
[12] = tested on: Human immunodeficiency virus 1; experiment: Antiviral activity against Human immunodeficiency virus 1 NL4.3 infected human CEM cells expressing GFP at 1.68 uM measured up to 8 days postinfection by p24 antigen capture ELISA; assay type: functional; settings: Human immunodeficiency virus 1, NL4.3, CCRF-CEM, 192 h; method in brief: as §1
[13] = tested on: Human immunodeficiency virus 1; experiment: Antiviral activity against Human immunodeficiency virus 1 NL4.3 infected human CEM cells expressing GFP at 65.93 uM measured up to 8 days postinfection by p24 antigen capture ELISA; assay type: functional; settings: Human immunodeficiency virus 1, NL4.3, CCRF-CEM, 192 h; method in brief: as §1
[14] = tested on: Human immunodeficiency virus 1; experiment: Antiviral activity against Human immunodeficiency virus 1 NL4.3 infected human CEM cells expressing GFP at 59.80 uM measured up to 8 days postinfection by p24 antigen capture ELISA; assay type: functional; settings: Human immunodeficiency virus 1, NL4.3, CCRF-CEM, 192 h; method in brief: as §1
[15] = tested on: Human immunodeficiency virus 1; experiment: Antiviral activity against Human immunodeficiency virus 1 NL4.3 infected human CEM cells expressing GFP at 12.30 uM measured up to 8 days postinfection by p24 antigen capture ELISA; assay type: functional; settings: Human immunodeficiency virus 1, NL4.3, CCRF-CEM, 192 h; method in brief: as §1
[16] = tested on: Human immunodeficiency virus 1; experiment: Antiviral activity against Human immunodeficiency virus 1 NL4.3 infected human CEM cells expressing GFP at 18.58 uM measured up to 8 days postinfection by p24 antigen capture ELISA; assay type: functional; settings: Human immunodeficiency virus 1, NL4.3, CCRF-CEM, 192 h; method in brief: as §1
[17] = tested on: Human immunodeficiency virus 1; experiment: Antiviral activity against Human immunodeficiency virus 1 NL4.3 infected human CEM cells expressing GFP at 19.60 uM measured up to 8 days postinfection by p24 antigen capture ELISA; assay type: functional; settings: Human immunodeficiency virus 1, NL4.3, CCRF-CEM, 192 h; method in brief: as §1
[18] = tested on: Human immunodeficiency virus 1; experiment: Antiviral activity against Human immunodeficiency virus 1 NL4.3 infected human CEM cells expressing GFP at 1.59 uM measured up to 8 days postinfection by p24 antigen capture ELISA; assay type: functional; settings: Human immunodeficiency virus 1, NL4.3, CCRF-CEM, 192 h; method in brief: as §1
[19] = tested on: Human immunodeficiency virus 1; experiment: Antiviral activity against Human immunodeficiency virus 1 NL4.3 infected human CEM cells expressing GFP at 23.36 uM measured up to 8 days postinfection by p24 antigen capture ELISA; assay type: functional; settings: Human immunodeficiency virus 1, NL4.3, CCRF-CEM, 192 h; method in brief: as §1
[20] = tested on: Human immunodeficiency virus 1; experiment: Antiviral activity against Human immunodeficiency virus 1 NL4.3 infected human CEM cells expressing GFP at 22.30 uM measured up to 8 days postinfection by p24 antigen capture ELISA; assay type: functional; settings: Human immunodeficiency virus 1, NL4.3, CCRF-CEM, 192 h; method in brief: as §1
[21] = tested on: Human immunodeficiency virus 1; experiment: Antiviral activity against Human immunodeficiency virus 1 NL4.3 infected human CEM cells expressing GFP at 16.73 uM measured up to 8 days postinfection by p24 antigen capture ELISA; assay type: functional; settings: Human immunodeficiency virus 1, NL4.3, CCRF-CEM, 192 h; method in brief: as §1
[22] = tested on: Human immunodeficiency virus 1; experiment: Antiviral activity against Human immunodeficiency virus 1 NL4.3 infected human CEM cells expressing GFP at 31.12 uM measured up to 8 days postinfection by p24 antigen capture ELISA; assay type: functional; settings: Human immunodeficiency virus 1, NL4.3, CCRF-CEM, 192 h; method in brief: as §1
[23] = Solubility of the compound; assay type: physicochemical
[24] = tested on: Human immunodeficiency virus 1; experiment: Antiviral activity against Human immunodeficiency virus 1 NL4.3 infected human CEM cells expressing GFP at 24.48 uM measured up to 8 days postinfection by p24 antigen capture ELISA; assay type: functional; settings: Human immunodeficiency virus 1, NL4.3, CCRF-CEM, 192 h; method in brief: as §1
[25] = tested on: Human immunodeficiency virus 1; experiment: Antiviral activity against Human immunodeficiency virus 1 NL4.3 infected human CEM cells expressing GFP at […] uM measured up to 8 days postinfection by p24 antigen capture ELISA; assay type: functional; settings: Human immunodeficiency virus 1, NL4.3, CCRF-CEM, 192 h
[26] = tested on: Human immunodeficiency virus 1; experiment: Antiviral activity against Human immunodeficiency virus 1 NL4.3 infected human CEM cells expressing GFP at 20.20 uM measured up to 8 days postinfection by p24 antigen capture ELISA; assay type: functional; settings: Human immunodeficiency virus 1, NL4.3, CCRF-CEM, 192 h; method in brief: as §1
[27] = tested on: Human immunodeficiency virus 1; experiment: Antiviral activity against Human immunodeficiency virus 1 NL4.3 infected human CEM cells expressing GFP at 23.51 uM measured up to 8 days postinfection by p24 antigen capture ELISA; assay type: functional; settings: Human immunodeficiency virus 1, NL4.3, CCRF-CEM, 192 h; method in brief: as §1
[28] = tested on: Human immunodeficiency virus 1; experiment: Antiviral activity against Human immunodeficiency virus 1 NL4.3 infected human CEM cells expressing GFP at 4.98 uM measured up to 8 days postinfection by p24 antigen capture ELISA; assay type: functional; settings: Human immunodeficiency virus 1, NL4.3, CCRF-CEM, 192 h
Method in brief: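 Human CD4+ T-cell line CEM-GFP infected with HIV-1 NL4.3 at MOI 0.05, then incubated with compound at a non-cytotoxic concentration (chosen from a prior MTT viability assay in CEM-GFP) for up to 8 days post-infection. Protection is read by p24 antigen capture ELISA, n = 3.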

| Structure (SMILES) | IC50 [2] | CC50 [3] | selectivity ratio [5] | also measured |
| --- | --- | --- | --- | --- |
| C=CCOc1cc(OCCC=C(C)C)c2ccccc2n1 |  |  |  | inhibition at 21.2 µM [1]: 16% |
| C#CCOc1c(CC#C)c(O)nc2ccccc12 | 11.6 µM | 147 µM | 12.7 | inhibition at 27.42 µM [4]: 92.4% |
| C#CCOc1cc(OCC=C(C)C)nc2ccccc12 |  |  |  | inhibition at 14.98 µM [9]: 2.56% |
| C=CCOc1cc(OCCC(C)C)c2ccccc2n1 |  |  |  | inhibition at 1.84 µM [11]: 23% |
| CC(C)=CCOc1cc(OCCC(C)C)c2ccccc2n1 |  |  |  | inhibition at 1.68 µM [12]: 31.2% |
| CC(C)=CCCOc1cc(OCCC=C(C)C)c2ccccc2n1 |  |  |  | inhibition at 12.3 µM [15]: 32.7% |
| C#CCOc1cc(OCCC(C)C)nc2ccccc12 |  |  |  | inhibition at 18.58 µM [16]: 56.4% |
| C#CCOc1cc(OCCCC)nc2ccccc12 |  |  |  | inhibition at 19.6 µM [17]: 56.4% |
| CC(C)=CCCOc1cc(OCCC(C)C)c2ccccc2n1 |  |  |  | inhibition at 1.59 µM [18]: 15% |
| CC(C)CCOc1cc(OCc2ccccc2)nc2ccccc12 |  |  |  | inhibition at 23.36 µM [19]: 47% |
| C=CCOc1cc(OCC=C(C)C)c2ccccc2n1 |  |  |  | inhibition at 22.3 µM [20]: 35% |
| C#CCOc1cc(OCC=C)nc2ccccc12 |  |  |  | inhibition at 16.73 µM [21]: 16.1% |
| C=CCC1(CC=C)C(=O)Nc2ccccc2C1=O |  |  |  | inhibition at 31.12 µM [22]: 44.3% |
| CCCCC1(CCCC)C(=O)Nc2ccccc2C1=O |  |  |  | solubility [23]: Insoluble |
| CC(C)Oc1c(C(C)C)c(O)nc2ccccc12 |  |  |  | solubility [23]: Insoluble |
| CCCCCCCCOc1cc(OCCCCCCCC)c2ccccc2n1 |  |  |  | solubility [23]: Insoluble |
| CC(C)=CCOc1c(CC=C(C)C)c(O)nc2ccccc12 | 3.8 µM | 71.2 µM | 18.7 | inhibition at 20.2 µM [26]: 87.5% |
| Cc1cn([C@H]2C[C@H](N=[N+]=[N-])[C@@H](CO)O2)c(=O)[nH]c1=O [ZIDOVUDINE] | 1.04 µM |  |  | inhibition at 4.98 µM [28]: 89.8% |

Further lines, with some results ahead:

| IC50 [2] | Structure (SMILES) | CC50 [3] | selectivity ratio [5] | also measured |
| --- | --- | --- | --- | --- |
| 19.3 µM | C#CCOc1cc(O)nc2ccccc12 | 103 µM | 5.3 | inhibition at 35.17 µM [6]: 65.1% |
| 8.95 µM | CC(C)=CCOc1cc(O)nc2ccccc12 | 77.4 µM | 8.64 | inhibition at 30.56 µM [7]: 95.5% |
| 3.89 µM | CC(C)CCOc1cc(O)nc2ccccc12 | 115 µM | 29.5 | inhibition at 43.29 µM [8]: 76.7% |
| 2.35 µM | CC(C)=CCC1(CC=C(C)C)C(=O)Nc2ccccc2C1=O | 62.6 µM | 26.6 | inhibition at 8.41 µM [10]: 96% |
| 34.4 µM | CCCCOc1c(CCCC)c(O)nc2ccccc12 | 192 µM | 5.56 | inhibition at 65.93 µM [13]: 81% |
| 34.9 µM | CC(C)CCOc1c(CCC(C)C)c(O)nc2ccccc12 | 160 µM | 4.59 | inhibition at 59.8 µM [14]: 88.6% |
| 16.7 µM | CCCC1(CCC)C(=O)Nc2ccccc2C1=O | 113 µM | 6.78 | inhibition at 24.48 µM [24]: 74.7% |
| 3.23 µM | CC(C)=CCCC1(CCC=C(C)C)C(=O)Nc2ccccc2C1=O | 67.4 µM | 20.9 | inhibition at 12.3 µM [15]: 82% |
| 8.76 µM | CC(C)=CCCOc1c(CCC=C(C)C)c(O)nc2ccccc12 | 103 µM | 11.8 | inhibition at 23.07 µM [25]: 68.3% |
| 2.99 µM | C=CC(C)(C)C1(CC=C(C)C)C(=O)Nc2ccccc2C1=O (stereo not given) [BUCHAPINE] | 55.9 µM | 18.7 | inhibition at 23.51 µM [27]: 80.1% |
